Sampled rows, rich in hits. Any-hit rate of the full collection: about 3.1%.
CHO parental Ca = signal in parental CHO cells, OX1R antagonist counter-screen; AID 463079; inhibition, % at 5.6 µM; hit rate 0.63% among 330,000; parental CHO-K1, ATP-induced calcium, Fluo-8 fluorescence;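 active = inhibition above that plate's mean sample inhibition plus 3 SD, cut at about 26% in these data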;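 also: 0% = ATP-challenged DMSO wells and 100% = DMSO wells without ATP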
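Test system: parental CHO cells; detection: calcium-sensitive Fluo-8 fluorescence; evaluation: percent inhibition of calcium signal; also added: ATP as calcium-mobilizing challenge; repeats: one well per compound; control set: ATP-challenged DMSO wells low, unchallenged DMSO wells high; compound: single nominal dose of 5.6 µM per compound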
GPR7 antagonist = human neuropeptides B/W receptor 1 antagonism; P48145; GPR7-expressing cells, fluorescence antagonist assay; inhibition, % at 4.4 µM; hit rate 1.1% among 290,000; AID 1861; in the data active = inhibition above about 16%, passing the limit was not always enough;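 also: cells stimulated with the agonist NPW; 0% = agonist with vehicle and 100% = vehicle without agonist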
Target sequence (P48145 whole entry, looked up): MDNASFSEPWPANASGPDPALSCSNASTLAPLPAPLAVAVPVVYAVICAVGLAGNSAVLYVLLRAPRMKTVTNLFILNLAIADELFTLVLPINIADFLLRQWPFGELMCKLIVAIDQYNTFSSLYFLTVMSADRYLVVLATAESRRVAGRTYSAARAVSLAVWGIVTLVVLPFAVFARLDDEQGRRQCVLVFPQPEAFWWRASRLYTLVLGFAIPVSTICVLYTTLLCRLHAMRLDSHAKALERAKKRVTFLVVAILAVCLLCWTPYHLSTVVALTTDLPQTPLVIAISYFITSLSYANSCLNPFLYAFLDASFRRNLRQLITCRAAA
OX1R antag-1 = OX1R (human) antagonism. O43613. OX1R-expressing cells, FRET antagonist read-out. inhibition, % at 6.6 µM. hit rate 1.8% among 330,000. AID 485270; in the data active = inhibition mostly above about 38%, no sharp cut-off; inactive = mostly below about 40%;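 also: 0% = agonist challenge alone and 100% = reference antagonist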
Target sequence (O43613 whole entry, looked up): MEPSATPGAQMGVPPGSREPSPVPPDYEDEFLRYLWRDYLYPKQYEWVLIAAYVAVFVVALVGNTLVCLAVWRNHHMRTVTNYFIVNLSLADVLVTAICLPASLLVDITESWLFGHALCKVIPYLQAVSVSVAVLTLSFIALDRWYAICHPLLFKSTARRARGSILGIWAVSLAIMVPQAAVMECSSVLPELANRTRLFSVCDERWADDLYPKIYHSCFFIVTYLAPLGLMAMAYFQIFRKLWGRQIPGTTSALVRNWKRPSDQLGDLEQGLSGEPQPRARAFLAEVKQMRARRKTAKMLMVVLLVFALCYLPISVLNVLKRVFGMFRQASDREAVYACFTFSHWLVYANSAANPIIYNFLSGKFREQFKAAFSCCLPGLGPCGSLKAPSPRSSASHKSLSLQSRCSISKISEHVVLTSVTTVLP
OX1R antag-2 = blocks the human orexin 1 receptor; hit rate 0.43% among 330,000; AID 434989; inhibition, % at 5 µM; CHO/OX1R cells, Fluo-8 calcium fluorescence, orexin A;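 active = inhibition above its plate's threshold, mean inhibition of all tested compounds on the plate plus 3 SD, cut at about 37% in these data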;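 also: 0% = orexin A challenge wells and 100% = SB-334867-A antagonist wells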
GalR3 antagonist = human GalR3 antagonism; inhibition, % at 3 µM; O60755; HEK293 GalR3-CNG cAMP membrane potential fluorescence; galR3 body fused to GalR1 C-terminus; hit rate 0.44% among 360,000;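 active = inhibition above the screen-wide average plus 3 SD, cut at about 13% in these data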;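 also: forskolin and galanin both at EC90 stimulate the cells; cAMP rise reported by CNG channel membrane potential dye signal; 0% = forskolin plus galanin with DMSO and 100% = forskolin alone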
OX1R Fluo8 conf = confirmation of human orexin 1 receptor antagonists; shares compounds with OX1R antag-2; CHO/OX1R cells, orexin A calcium Fluo-8 fluorescence; inhibition, % at 5 µM; hit rate 38% among 1,100; AID 492963; in the data active = inhibition above about 29%;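 also: 0% = agonist challenge alone and 100% = reference antagonist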
CHO Ca counter = counter-screen: parental CHO calcium response change, triplicate | inhibition, % at 5.6 µM | AID 492965 | parental CHO-K1, ATP-induced calcium, Fluo-8 fluorescence | shares compounds with OX1R antag-2 | hit rate 9.3% among 1,100;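 active = inhibition above a per-plate limit, the mean inhibition of that plate's test compounds plus 3 SD, cut at about 25% in these data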;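 also: 0% = ATP challenge with DMSO and 100% = DMSO without ATP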
* marks the source's active call; other numbers are inactive results; . = not tested or not shown.

SMILES | CHO parental Ca | GPR7 antagonist | OX1R antag-1 | OX1R antag-2 | GalR3 antagonist | OX1R Fluo8 conf | CHO Ca counter
CN(C)C(CNc1ccc(S(C)(=O)=O)cc1[N+](=O)[O-])c1ccccc1 (centres undefined) | -9.2 | 9.3 | 32.8 | -24.9 | -3.6 | . | .
Cc1ccc2[nH]c3c(=O)n(CC(=O)Nc4ccccc4N4CCN(C)CC4)ncc3c2c1 | -28.5 | 1.6 | -1.0 | -18.5 | -7.2 | . | .
CC(c1ccccc1)C(Cc1nc2ccccc2[nH]1)c1nc2ccccc2[nH]1 (centres undefined) | 6.3 | -4.9 | 36.0 | 45.1* | . | 7.3 | -20.0
O=C(Nc1cccc(S(=O)(=O)Nc2ccc(SC(F)F)cc2)c1)C1CCC1 | 6.5 | . | 16.8 | 36.5 | -7.1 | 2.8 | -1.9
CC(C)C[C@H]1CN(CCCC[C@H]2CNC(=O)C(=O)N2CC2CCCCC2)C(=O)C(=O)N1Cc1ccccc1 | . | . | . | . | -3.4 | . | .
Fc1cccc2sc(Nc3nc4ccccc4s3)nc12 | -1.8 | -6.5 | 27.9 | 36.2* | -7.3 | 51.2* | 13.6
COc1ccc(C(=O)OC(C)CN2CCOCC2)cc1 (centres undefined) | -9.1 | -2.1 | -6.2 | 7.6 | -12.5 | . | .
N=C1/C(=C/c2coc3ccccc3c2=O)C(=O)N=C2SC(c3ccco3)=NN12 | -9.8 | 9.2 | 2.6 | -12.1 | . | . | .
COc1cc(/C=N/NC(=O)CN(CCc2ccccc2)S(=O)(=O)c2ccc(NC(C)=O)cc2)cc(OC)c1OC | -26.0 | -12.6 | 6.4 | -32.2 | 4.5 | . | .
Fc1ccc2nc(Nc3nc4c(F)cccc4s3)sc2c1 | -12.8 | 2.1 | 40.6 | 68.0* | -5.0 | 51.5* | -0.5
COc1cccc(Nc2nc(C)cc(C)c2C(N)=O)c1 | 13.3 | -6.3 | 12.4 | -4.3 | -10.8 | . | .
COC(=O)CCN(Cc1ccc(OC)cc1OC)S(=O)(=O)c1ccccc1Br | . | . | . | . | -8.2 | . | .
CNC(=S)N(C1=NCC(c2ccc([N+](=O)[O-])cc2)S1)c1ccccc1 (centres undefined) | 11.7 | 1.7 | 29.6 | 20.3 | -6.5 | -13.2 | -11.0
N#Cc1ccc(OCCCN2CCC(C(O)(c3ccccc3)c3ccccc3)CC2)cc1 | . | . | . | . | -9.1 | . | .
Cc1ccc(/C=C/C(=O)O)cc1S(=O)(=O)N1CCc2ccccc21 | -3.1 | 1.0 | -2.3 | -3.9 | -7.9 | . | .
COc1ccc(C[C@H]2CN3C(=NC[C@H]3Cc3ccccc3)N2CCNC(=O)c2ccc(C)c(Br)c2)cc1 | 7.6 | . | 12.8 | 32.1 | . | 31.6* | -3.7
Cc1ccc(NC(=O)Nc2ccccc2CC[N+](=O)[O-])cc1 | -15.8 | -0.1 | 4.6 | -4.8 | -4.5 | . | .
CCNC(=S)N(Cc1ccc2c(c1)OCO2)C1CC(=O)N(c2ccc(F)cc2)C1=O (centres undefined) | 16.4 | 5.8 | 58.9 | 56.8* | -0.5 | 0.5 | -3.6
CCCCOC(=O)c1ccc(NC(=O)c2cc(Cl)ccc2OC)cc1 | -19.1 | 1.5 | 33.5 | 37.1 | 0.5 | 29.2* | -15.0
Cn1c(C(=O)O)c(S(=O)(=O)c2ccc(Cl)cc2)c2ccccc21 | 5.2 | -10.6 | -3.4 | -15.8 | -9.8 | . | .
O=c1cc(-c2ccc(F)cc2)oc2ccccc12 | -14.7 | -14.0 | 20.9 | -9.9 | -0.5 | . | .
CCN(CC)c1ccc(/C=N\NC(N)=O)cc1 | 9.4 | -11.4 | 17.3 | 31.9 | 3.3 | 0.6 | 2.2
O=C(/C=C/c1ccc(S(=O)(=O)NCc2ccco2)cc1)NCc1cccc(Cl)c1 | 18.8 | 5.3 | 42.6 | 53.7* | -6.2 | 17.0 | 2.6
N#Cc1c(-c2ccccc2)nc(SCC(=O)N(c2ccccc2)c2ccccc2)[nH]c1=O | -4.5 | 3.1 | 23.1 | -9.7 | -4.6 | . | .
COc1cn(-c2ccccc2)nc1C(=O)Nc1ccc(C)cc1Cl | -18.1 | -9.7 | 64.3 | 27.7 | -8.8 | 17.0 | 11.7
SMILES | CHO parental Ca | GPR7 antagonist | OX1R antag-1 | OX1R antag-2 | GalR3 antagonist | OX1R Fluo8 conf | CHO Ca counter
CCCC(=O)Nc1nc(-c2ccc3c(c2)OCCO3)cs1 | -13.6 | -13.4 | 22.6 | -18.1 | -2.3 | . | .
COc1ccc(NC(=O)CN(C)C(=O)CCCNC(=O)c2ccc(Cl)cc2)cc1 | -12.8 | . | 6.4 | -12.3 | -2.7 | . | .
COc1ccc(C2=NCC(CSc3nnc(-c4ccc5c(c4)OCO5)o3)S2)cc1 (centres undefined) | 15.1 | -0.9 | 13.8 | 47.0* | -1.0 | 12.1 | -1.4
CCC(=O)Nc1ccc(Br)c(Cl)c1 | -0.3 | -7.9 | 5.7 | -9.0 | -4.0 | . | .
COc1ccc(NS(=O)(=O)c2cccc3nonc23)c(OC)c1 | -3.2 | 1.8 | 26.2 | -20.4 | -2.0 | . | .
Cc1noc(C)c1COc1ccccc1C(=O)NNC(=O)C(C)Oc1ccccc1F (centres undefined) | -16.1 | . | 19.7 | -27.9 | -2.2 | . | .
CC(C)COc1ccc(CNC(=S)NCc2ccccc2)cc1 | -29.9 | -3.4 | 1.8 | 28.5 | -11.8 | . | .
CN(C)c1ccc(/C=[N+](\[O-])C2N(c3ccccc3)C(=S)SC2(C)C)cc1 (centres undefined) | -26.6 | 4.4 | 16.9 | -5.0 | -3.9 | . | .
CC(C)(C)c1cc(NCc2ccccn2)n2ncc(-c3ccc(Cl)cc3)c2n1 | -16.4 | -3.3 | 18.1 | -15.7 | -3.4 | . | .
COc1ccccc1CNS(=O)(=O)c1cc(C)ccc1OC | -1.4 | 4.4 | 26.2 | -3.7 | -2.0 | . | .
COc1ccc(CCN2CC(C(=O)N(C)Cc3c(C)n[nH]c3C)CCC2=O)cc1 (centres undefined) | . | -3.8 | . | . | -6.7 | . | .
Cc1noc(/C=C/c2ccc(-c3ccccc3Cl)o2)c1[N+](=O)[O-] | 20.8 | 8.4 | 8.2 | 29.2 | . | 74.3* | 43.4*
COc1ccc([N+](=O)[O-])cc1NS(=O)(=O)c1ccc(C(=O)N2CCCC2)cc1 | -3.4 | . | 9.2 | 13.0 | -1.9 | . | .
CCN(CC(=O)Nc1ccc2c(c1)OCCO2)C(=O)/C=C/c1ccccc1 | 10.5 | 9.3 | 13.3 | -15.8 | -6.3 | . | .
O=C(Nc1ccc(Nc2ccccc2)cc1)c1ccc(Cl)c([N+](=O)[O-])c1 | 13.9 | -11.9 | 30.5 | -8.6 | -6.0 | . | .
S=C(Nc1cccc(Cl)c1)N1CCN(Cc2ccccc2)CC1 | -15.6 | -0.1 | 8.2 | -18.0 | -2.4 | . | .
O=C(Nc1cc(S(=O)(=O)N2CCOCC2)ccc1O)c1ccc(NS(=O)(=O)c2ccc(Cl)s2)cc1 | 12.1 | 4.9 | 4.9 | 8.5 | 1.2 | . | .
COc1cccc2cc(-c3nc(-c4cccs4)cs3)c(=O)oc12 | -4.8 | 3.5 | 31.8 | 38.5 | -3.8 | 68.9* | -7.1
O=c1c2ccccc2c(C=Nc2ccc(S(=O)(=O)N3CCCCC3)cc2)c(O)n1-c1ccc(Cl)cn1 | -9.1 | -7.8 | 4.0 | -20.2 | -2.2 | . | .
Cc1ccc2nc(-c3ccc4c(c3)OCCO4)cn2c1 | -2.6 | 11.0 | 20.8 | -5.7 | -4.8 | . | .
C#CCSc1nc(-c2cccs2)ccc1C#N | -7.1 | -6.6 | 45.0 | -13.7 | -5.0 | . | .
N=C1/C(=C\c2coc3ccc(O)cc3c2=O)C(=O)N=C2SC=CN12 | 21.4 | -3.2 | 15.6 | 32.0 | -7.0 | 26.0 | 30.4*
